Key:
[1] = Inhibition of bacterial lipoprotein lipase by FRET assay; design: species or system Bacteria
Outline: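 Purified enzymes: bacterial lipoprotein lipase (0.46 μg) or porcine pancreatic lipase type II (1.0 μg, suspended in 1:9 DMSO/water). Run in 50 mM Tris pH 7.4 with 10 mM CaCl2. Substrate was the pyrene-dinitrophenyl ether lipid FRET reporter at 25 μM, with compounds screened at 10 μM. Fluorescence was read at ex 320/em 400 nm, and percent inhibition was taken at 1.5 h; n = 1 or 2.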

[2] = biological target: T1, Fatty-acid amide hydrolase 1 (Rattus norvegicus, UniProt P97612); experiment: Inhibition of rat histidine tagged FAAH expressed in Escherichia coli by coumarin ester substrate fluorescence assay
T1 sequence (P97612 whole entry): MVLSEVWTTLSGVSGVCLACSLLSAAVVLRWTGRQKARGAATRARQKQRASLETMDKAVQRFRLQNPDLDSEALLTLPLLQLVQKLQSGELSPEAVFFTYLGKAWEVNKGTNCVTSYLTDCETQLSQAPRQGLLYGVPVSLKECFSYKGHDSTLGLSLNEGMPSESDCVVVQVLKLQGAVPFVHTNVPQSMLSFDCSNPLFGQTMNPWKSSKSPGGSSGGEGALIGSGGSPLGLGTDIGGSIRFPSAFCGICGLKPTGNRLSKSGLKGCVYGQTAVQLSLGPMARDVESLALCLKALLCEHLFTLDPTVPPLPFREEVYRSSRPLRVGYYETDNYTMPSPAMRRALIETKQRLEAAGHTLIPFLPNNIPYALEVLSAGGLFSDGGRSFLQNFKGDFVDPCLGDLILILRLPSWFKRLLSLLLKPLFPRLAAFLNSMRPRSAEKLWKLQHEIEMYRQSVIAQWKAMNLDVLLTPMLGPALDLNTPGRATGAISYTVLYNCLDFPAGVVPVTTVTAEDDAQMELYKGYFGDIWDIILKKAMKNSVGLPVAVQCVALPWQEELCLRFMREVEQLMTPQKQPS

SMILES | IC50 [1] [nM] | IC50 [2] [nM]
CCCCCCCCCCC[C@@H](C[C@@H]1OC(=O)[C@H]1CCCCCC)OC(=O)[C@H](CC(C)C)NC=O [ORLISTAT] | 100 | 
O=C(Oc1ccc([N+](=O)[O-])cc1)N1CCC(C(O)(c2ccc3c(c2)OCO3)c2ccc3c(c2)OCO3)CC1 |  | 974
